The record followed here is the RNAGym collection of RNA variant scans (doi:10.1126/science.aae0568).

This sample holds only a part of the variants without activity.

First the molecules themselves.
B1: tRNA (parent)
chain: GUUCCGUUGGCGUAAUGGUAACGCGUCUCCCUCCUAAGGAGAAGACUGCGGGUUCGAGUCCCGUACGGAACG

In this series the parent is B1. Description: yeast fitness relative to wild type (ratio to wild type); higher = fitter; tRNA-Arg(CCU), competitive growth, 37 C, YPD. In outline:
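Gene amplicons from the start population and from each of six end populations were read by 100-nucleotide paired-end sequencing. Those end populations came from pooled Saccharomyces cerevisiae strains carrying tRNA-Arg(CCU) gene variants at the native locus, competed in YPD at 37°C for 24 hours. Fitness relative to wild type was worked out from changes in genotype frequencies. Genotypes needed ≥ 100 starting reads, and estimates < 0.5 were set to 0.5.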
As to C11A C30G A45U G56C, the yeast fitness is not above 0.5.

As for C5U U7A U28A C49U, the yeast fitness is not above 0.5.

Take A21C C34U C49U A69U: the yeast fitness stood at 0.53.

Turning to A20U A65U A69U, the yeast fitness stood at 0.722.

For the variant U7A A20G G23A U26G G50U, the yeast fitness is not above 0.5.

For the variant C5U G67A A69U, the yeast fitness is not above 0.5.

Regarding U26A A57G, the yeast fitness is 0.973.

A36C C61U A65U: the yeast fitness is not above 0.5.

For G56C A65G, the yeast fitness amounted to 0.606.

On to A15U U28A, for which the yeast fitness turned out to be 0.57.

Regarding G17C C27G, the yeast fitness stood at 0.558.

In the case of G6A G10C A15U C61A, the yeast fitness was not above 0.5.

Take A15C G48A C49U U64G C66U: the yeast fitness was not above 0.5.

For C11U G25A A43G, the yeast fitness was found to be 0.592.

Regarding C22G A43G A70U, the yeast fitness was determined as 0.683.

Regarding C34G C46A C62U A69C, the yeast fitness is not above 0.5.

With C29A U35A A70U, the yeast fitness is 0.716.

Take C46A G63C G67A: the yeast fitness amounted to 0.614.

Consider C27G G50C C60G, for which the yeast fitness was not above 0.5.

Consider U7A C49U C62G, for which the yeast fitness was 0.603.

For C27U G48A C49U A70U, the yeast fitness was 0.752.

On to C34A A37U G52A, for which the yeast fitness is not above 0.5.

With C5U C24G A37U G56A A65C, the yeast fitness was not above 0.5.

Take G9A A57U A65C A69C: the yeast fitness was not above 0.5.

Turning to G9A G12U A14U C27G G39A G67A, the yeast fitness was not above 0.5.

Take C49A U53A U59C C61A: the yeast fitness is not above 0.5.

Consider U13G C46U U53A, for which the yeast fitness was not above 0.5.

As for C34G G39A C49G C61U, the yeast fitness was not above 0.5.

On to C5U G9C C11G C24A U26G G68A A69C, for which the yeast fitness was not above 0.5.

As for C29G C33U A45U G56A U59C A65C A70G, the yeast fitness is not above 0.5.

For the variant C49U U54C C55G, the yeast fitness came out at 0.548.

For the variant U7G A15C, the yeast fitness worked out at 0.653.

Regarding G48C U54C, the yeast fitness was 0.973.

For A20G C22G C27G C30U C31G G51C A65G, the yeast fitness worked out at 0.563.

Take G12A A20G U26C C31G C33U A42U: the yeast fitness was not above 0.5.

On to C11A U32G C61A, for which the yeast fitness turned out to be 0.58.

For the variant A14G C27G C34G A37U C61G, the yeast fitness is not above 0.5.

On to G23A C29G A45U C60G C61U A69G, for which the yeast fitness worked out at 0.59.

As to A15U C24G G63A, the yeast fitness was not above 0.5.

As to C4U C31U A45C C46U, the yeast fitness worked out at 1.01.

For C5G C34A A37U G44A G51A C55A A57U, the yeast fitness was not above 0.5.

For C5A G17C G58C, the yeast fitness is not above 0.5.

As for C4G C29A C34U A36U, the yeast fitness is 0.578.

Take A14C A15U U64G C66A: the yeast fitness is not above 0.5.

As to C11U C29G A37C A42U, the yeast fitness was not above 0.5.

For A14C U16A, the yeast fitness came to 0.597.

Consider G52A A70C, for which the yeast fitness worked out at 0.675.

For the variant U2G A36G A40U A43U, the yeast fitness was not above 0.5.

For the variant A20G C22G A45C C46G A57U, the yeast fitness stood at 0.553.

Regarding U32C G44A C61G, the yeast fitness is not above 0.5.

For C27A C29U C61U, the yeast fitness is not above 0.5.

A14U A69G: the yeast fitness was 0.608.

C11G C30G: the yeast fitness is not above 0.5.

As to U7A A14C G25A C30G C61U, the yeast fitness was not above 0.5.

Turning to G23A C33G A43C, the yeast fitness was not above 0.5.

As for U2A A43U, the yeast fitness stood at 0.956.

For the variant U26A U64C, the yeast fitness worked out at 0.856.

A37G C55G C66G: the yeast fitness is not above 0.5.

U2C A37U: the yeast fitness was 0.826.

C5U A20C G58A: the yeast fitness was not above 0.5.

A14G U28C C61U: the yeast fitness was determined as 0.577.

Take C5G A15C A42C G52A U53A: the yeast fitness is not above 0.5.

Turning to C62U G67A, the yeast fitness is 0.849.

On to C22G A40C A43U, for which the yeast fitness is not above 0.5.

For the variant U7C U8C A21U A36U A37C, the yeast fitness was not above 0.5.

U3C G51C C66U: the yeast fitness was not above 0.5.

With G6C U16G C27U C60G, the yeast fitness came out at 0.582.

Consider U16A C24U G44C, for which the yeast fitness is 0.6.

As for U3G C30G A40G, the yeast fitness was determined as 0.836.

For C4A C5A G23A, the yeast fitness is not above 0.5.

U13G G68C: the yeast fitness came to 0.584.

Take C4U C46U: the yeast fitness amounted to 1.01.

Consider C5G G48A C49U A57G, for which the yeast fitness is 0.624.

Regarding C4U C27U A57U, the yeast fitness came out at 0.532.

In the case of G9C U26A G48C, the yeast fitness is not above 0.5.

C11U A42G C49A A57C: the yeast fitness is 0.51.

Regarding C4A G17A G51A C60G A70U, the yeast fitness was not above 0.5.

C5A C22U C27G C30G A45U C62A: the yeast fitness is not above 0.5.

Take C27U U54A: the yeast fitness came out at 0.543.

For the variant G10A A43G G56U A69G, the yeast fitness is not above 0.5.

U8G U35A A70C: the yeast fitness was 0.524.

Consider C30A C33U, for which the yeast fitness was determined as 0.738.

For the variant U2A C34G A40C C46G, the yeast fitness was found to be 0.516.

Turning to C22A A42U C62U, the yeast fitness stood at 0.549.

Consider U3C G12A A45U A69C, for which the yeast fitness is not above 0.5.

On to A20U C30A G67U, for which the yeast fitness is 0.527.

In the case of C30G A43G C49G, the yeast fitness was found to be 0.544.

For C27A G56A, the yeast fitness was determined as 0.707.

For the variant G12A G17C G25C C29G A36U G39A C46U C55U, the yeast fitness is not above 0.5.

As to G10A A65U G68A, the yeast fitness is not above 0.5.

As to G10A U16A G52A A65U, the yeast fitness was not above 0.5.

A21U A43C A45U C49G C61U: the yeast fitness was determined as 0.56.

Turning to A15U G23A G68C, the yeast fitness was not above 0.5.

On to U3G U8A G18C C29G A36C, for which the yeast fitness was not above 0.5.

Consider C27U U59G G68C, for which the yeast fitness worked out at 0.539.

As to C4U G12A A20G C22U C55U, the yeast fitness is 0.606.

With U26C C33G A42C G67C, the yeast fitness was not above 0.5.

In the case of G38C A45G A70C, the yeast fitness was found to be 0.548.

On to C24U U59A U64C, for which the yeast fitness is not above 0.5.

With C29U A36U, the yeast fitness was found to be 0.567.

Turning to G18C G41A A42C G50C A70G, the yeast fitness is not above 0.5.

Consider C5U U19G A21U C29G C61G, for which the yeast fitness is not above 0.5.

As to C46A C66A, the yeast fitness is 0.688.

On to G9A U32G C49G C55A, for which the yeast fitness is not above 0.5.

In the case of U19A A42C, the yeast fitness was found to be 0.862.

Consider U16C G17C C27G A65U, for which the yeast fitness was not above 0.5.

As for U8G A21U C27G C49U, the yeast fitness was 0.687.

With C5U A20C G23C C24U C31U, the yeast fitness was not above 0.5.

In the case of G17C A21G C27U C33G A42U A57G, the yeast fitness was not above 0.5.

As to U7A C46G G51A A65C, the yeast fitness is not above 0.5.

C11U A20U G39A: the yeast fitness is not above 0.5.

Consider A14C A69U, for which the yeast fitness was found to be 0.763.

On to G12C C22G G23A A37C A43C G68A, for which the yeast fitness was not above 0.5.

Turning to C5G G10C U19G A45C G51A, the yeast fitness was not above 0.5.

On to G51C U54A G56C, for which the yeast fitness is not above 0.5.

Take G18A C24G C27U C62U A70C: the yeast fitness is not above 0.5.

G9A C11G G50C C61G A70C: the yeast fitness is not above 0.5.

Turning to C5U C11U A14C, the yeast fitness was 0.731.

On to C24G G56A A57C, for which the yeast fitness is not above 0.5.

Regarding A57U A69U A70C, the yeast fitness was not above 0.5.

Take G23A C27U A65U: the yeast fitness is 0.658.

With G10A G58A A69U, the yeast fitness is 0.54.

For G17C A45G, the yeast fitness stood at 0.546.

Consider A20U C34G G48C U59C, for which the yeast fitness came to 0.548.

Take C11U U13C A42U C55A G56A: the yeast fitness worked out at 0.762.

Take A45U C60U: the yeast fitness was found to be 0.737.

Consider U19C G50A A65C, for which the yeast fitness is 0.566.

For the variant C5U G10C C30U, the yeast fitness is not above 0.5.

Turning to C11U A45U A69C, the yeast fitness came out at 0.874.

As for A36G A45U, the yeast fitness was determined as 1.04.

Regarding A21G C24A, the yeast fitness is 0.661.

Regarding C27A C34U, the yeast fitness was 0.598.

Regarding U19A A40U, the yeast fitness turned out to be 1.07.

G23A C46U U59C: the yeast fitness was found to be 0.587.

With C22U A40U A57U A69U, the yeast fitness was not above 0.5.

As for U3G C11A U13C C33A A42U C55A, the yeast fitness is not above 0.5.

Turning to C5G G17C U47A C55A G68A, the yeast fitness was 0.562.

Take U47C U59A: the yeast fitness was found to be 0.961.

Turning to A21C C34G, the yeast fitness turned out to be 0.577.

For G17C A42U, the yeast fitness worked out at 0.703.

Regarding G9C C11U G18C C31A, the yeast fitness is not above 0.5.

Consider C4G A57G, for which the yeast fitness stood at 0.728.

In the case of G6A A37U C55G C66U, the yeast fitness was not above 0.5.

In the case of C27A G68A, the yeast fitness turned out to be 0.787.

For C5G G44C C62U C66U A69C, the yeast fitness was determined as 0.515.

Turning to C11A G51A U53A, the yeast fitness is not above 0.5.

C4U U28G A57G A69C: the yeast fitness is not above 0.5.

Turning to C34A C49G G50A U64A, the yeast fitness came out at 0.551.

On to U16G C24G A37U, for which the yeast fitness was not above 0.5.

A45G C49G: the yeast fitness worked out at 0.712.

On to U2A U8C C24G A43U C46U, for which the yeast fitness was not above 0.5.

For the variant C31A G63C G68U, the yeast fitness was not above 0.5.

For the variant G18A G50C G58C C60U C66G, the yeast fitness is not above 0.5.

Regarding C11U A14C G63C, the yeast fitness is not above 0.5.

As for C4U C11G G18C U47A A69U, the yeast fitness came out at 0.699.

Consider U13G G44A C46U A69C, for which the yeast fitness stood at 0.646.

Take A21G C29U G39A A45U: the yeast fitness stood at 0.547.

Consider G18A C62U, for which the yeast fitness was found to be 0.712.

As to C22U C30G U54C C62G A65U, the yeast fitness is not above 0.5.

For the variant C22G G63A G68U, the yeast fitness is not above 0.5.

Consider G9A C22A U26A G52C G67A, for which the yeast fitness is not above 0.5.

G9A G10C C11U U16G G41A A70G: the yeast fitness is not above 0.5.

For G9C C27A A70G, the yeast fitness worked out at 0.539.

With C29G C34A G39C, the yeast fitness is not above 0.5.

Regarding C27G C29A C55G, the yeast fitness was not above 0.5.

For the variant C22U G58C, the yeast fitness is 0.883.

Turning to U26A A37C A57U, the yeast fitness was not above 0.5.
